Test results: PMC5480654 (Cancer Growth and Metastasis, 2017)

Key:
[1] = Biodistribution of I125-labeled peptides; type: in vivo, mouse
breast cancer cells = assay: Cell proliferation in vitro; type: cell-based
MDA-MB-231 cells [2] = assay: Ki67 and CD31 staining of primary tumors; type: in vivo, mouse
MDA-MB-231 cells [3] = type: in vivo, mouse; details: 15 mg/kg ip every other day
Procedure, shortened: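 Six-week-old female NSG mice, in groups of 4, received 2 × 10^6 cells (grown in RPMI with 5% FBS) into the fourth mammary fat pad. Tumors grew for 2 weeks before stapled peptide treatment began, given intraperitoneally every other day for 5 weeks, […]. Mice were then euthanized and the dissected tumors were weighed individually.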

[4] = Tolerability in treated NSG mice; type: in vivo, mouse
WASF3 = details: in vitro; cited from earlier work
[5] = Blood clearance of I125-labeled peptides; type: in vivo, mouse; details: calculated by the authors, stated in Discussion
Procedure, shortened: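 Peptides were iodinated with I125 on iodination beads (1 bead per 50 µg peptide): I125 was preincubated with the beads for 5 min, then peptide in PBS was added for 15 to 20 min. Free label was removed on 1K-cutoff filters, and labeling efficiency was checked by TLC (85% methanol). Dosing was i.v. via the tail vein, with blood drawn from the opposite vein at 5, 30, 60 min, 3 h and 24 h (3 animals). Blood was weighed, gamma-counted and expressed as activity/g to derive half-life.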

- retention time in the blood system [5]: ~ 30 minutes
Substance: FAM-PEG3-LEK*TNS* LAKIIRQL (sidechain bridge or staple) [WAHM1]
- tumor uptake, WAHM1 compared with WANT3-v1 ([1]; I125-labeled Tyr-N-term versions, SPECT): significantly greater than for the WANT3-v1 peptide
- radioactivity per gram of tissue (gamma counting) ([1]; I125-labeled peptide, organs and tumor isolated after 72 h): significant uptake in tumors after 72 hours
- effect on cell proliferation (breast cancer cells): does not affect cell proliferation
- Ki67 staining of primary tumors (proliferation potential) (MDA-MB-231 cells [2]; WAHM1-treated vs control mice, printed as 25% vs 22%, no significant difference): 25%
- number and size of microvessels in the primary tumors (anti-CD31) (MDA-MB-231 cells [2]; after 5 weeks, vs vehicle alone): significant reduction after 5 weeks in the number and size of microvessels
- weight of the tumors at conclusion of treatment (MDA-MB-231 cells [3]; 5 weeks, vs control tumors): significant reduction
- number of surface tumor nodules on the lungs (MDA-MB-231 cells [3]; 5 weeks, vs vehicle control): significant reduction in the number of surface tumor nodules
- dissemination of tumor cells (bioluminescence imaging) (MDA-MB-231 cells [3]; after 5 weeks, vs DMSO vehicle): significant reduction in the observed extent of dissemination of tumor cells
- overall body weight at conclusion of treatment ([4]; 15 mg/kg ip every other day, 5 weeks): reduced
- morbidity at the higher dose ([4]; 30 mg/kg ip every other day, after 2 weeks, dose discontinued): significant morbidity and weight loss
- phosphoactivation of WASF3 (WASF3): suppresses phosphoactivation of WASF3
